Activity calls are given as the source filed them. The calls are words filed in the database; no cut-off is given here.
What was measured:
[1] = target: T1, Bone morphogenetic protein receptor type-2 (Homo sapiens, UniProt Q13873); assay: (§1) Inhibition of recombinant C-terminal 6His-tagged human BMPR2 (188 to 517 residues) expressed in Escherichia coli Rosetta assessed as apparent inhibition constant using ATP as substrate incubated for 30 mins by Morrison plot analysis; conditions: read-out: Ki(app)
T1 sequence (Q13873 whole entry): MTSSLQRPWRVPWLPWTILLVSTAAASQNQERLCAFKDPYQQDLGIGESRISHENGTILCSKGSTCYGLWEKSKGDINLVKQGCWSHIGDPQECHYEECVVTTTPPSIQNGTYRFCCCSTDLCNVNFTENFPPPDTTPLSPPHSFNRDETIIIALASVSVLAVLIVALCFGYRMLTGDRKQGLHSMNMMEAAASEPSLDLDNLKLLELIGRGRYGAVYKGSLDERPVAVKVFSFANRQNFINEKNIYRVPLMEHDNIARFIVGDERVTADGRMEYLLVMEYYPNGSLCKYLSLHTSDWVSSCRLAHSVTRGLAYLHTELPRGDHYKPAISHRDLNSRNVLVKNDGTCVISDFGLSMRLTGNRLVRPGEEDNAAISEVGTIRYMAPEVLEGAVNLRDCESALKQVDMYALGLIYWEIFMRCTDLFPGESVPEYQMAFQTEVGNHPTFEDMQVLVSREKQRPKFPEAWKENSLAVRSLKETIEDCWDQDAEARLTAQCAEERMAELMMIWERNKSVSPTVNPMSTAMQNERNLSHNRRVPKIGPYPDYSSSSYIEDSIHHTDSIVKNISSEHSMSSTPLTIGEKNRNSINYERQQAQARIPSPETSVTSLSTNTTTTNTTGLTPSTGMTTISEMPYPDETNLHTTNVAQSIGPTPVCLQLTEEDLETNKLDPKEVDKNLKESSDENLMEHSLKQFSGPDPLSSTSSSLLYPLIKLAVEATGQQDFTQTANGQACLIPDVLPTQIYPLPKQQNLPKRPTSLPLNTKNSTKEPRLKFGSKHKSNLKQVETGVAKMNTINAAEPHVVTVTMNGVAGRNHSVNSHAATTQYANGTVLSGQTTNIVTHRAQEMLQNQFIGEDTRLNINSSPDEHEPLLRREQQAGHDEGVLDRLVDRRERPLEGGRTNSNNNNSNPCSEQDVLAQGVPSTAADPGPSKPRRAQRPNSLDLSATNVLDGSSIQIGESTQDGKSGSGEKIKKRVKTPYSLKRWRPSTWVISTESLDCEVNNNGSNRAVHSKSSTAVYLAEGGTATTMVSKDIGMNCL
Procedure, shortened: (§2)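 Purified His-tagged BMPR2 kinase domain with no peptide substrate (intrinsic ATPase). 10 μM ATP, 0.02% Tween-20, kinase buffer, 50 μL, enzyme level optimized for initial-velocity conditions. 30 min at 30 °C. Leftover ATP read by Kinase-Glo luminescence, with no-kinase controls. Kiapp from a modified Morrison equation fitted to normalized fractional activity, assuming no specific inhibition mode.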

[2] = Metabolic stability in human liver microsomes assessed as half life at 2 uM and mesured upto 60 mins in presence of NADPH by UHPLC-MS analysis; format: ADME, Microsome; conditions: for t1/2: microsomes, 1 h, 2 µM
[3] = Metabolic stability in mouse liver microsomes assessed as intrinsic clearance per mg of protein at 2 uM and mesured upto 60 mins in presence of NADPH by UHPLC-MS analysis; format: ADME, Microsome; conditions: for microsomal intrinsic clearance: microsomes, 1 h, 2 µM
[4] = Metabolic stability in mouse liver microsomes assessed as half life at 2 uM and mesured upto 60 mins in presence of NADPH by UHPLC-MS analysis; format: ADME, Microsome; conditions: for t1/2: microsomes, 1 h, 2 µM
[5] = Metabolic stability in human liver microsomes assessed as intrinsic clearance per mg of protein at 2 uM and mesured upto 60 mins in presence of NADPH by UHPLC-MS analysis; format: ADME, Microsome; conditions: for microsomal intrinsic clearance: microsomes, 1 h, 2 µM
[6] = target: T2, Bone morphogenetic protein receptor type-2 (Homo sapiens) (UniProt Q13873); assay: as §1; procedure, shortened: as §2
T2 sequence (whole entry): T1 sequence (Q13873 whole entry)

[7] = Inhibition of BMP signalling pathway in BMP2-stimulated human HEK293T cells expressing BRE and luciferase reporter assessed as inhibition of luciferase transactivation by measuring BRE-reporter activity preincubated for 30 mins followed by BMP2 stimulation and measured after 6 hrs by Bright-GLO mediated luciferase assay; format: cell-based; conditions: HEK-293T
Procedure, shortened: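 293T cells stably carrying a BMP-responsive-element luciferase reporter, 2 × 10^4 per well, attached overnight in phenol-red-free DMEM with 2 mM glycine and 2% heat-inactivated FBS. Pretreated 30 min with inhibitor, then 5 ng/mL BMP2 for 6 h. Bright-Glo luminescence read; IC50 by nonlinear regression.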

[8] = test system: HEK293T; assay: Inhibition of BMP signalling pathway in BMP2-stimulated human HEK293T cells assessed as decrease in SMAD1 phosphorylation at 25 uM preincubated for 30 mins followed by BMP2 stimulation and measured after 15 mins by Western blot analysis; format: cell-based; conditions: time 45.0 min
Procedure, shortened: (§3)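 HEK293T cells, 3 × 10^5 per well, starved overnight in DMEM with 2 mM glycine and 2% heat-inactivated FBS. Pretreated 30 min with inhibitor, then 5 ng/mL BMP2 for 15 min. Lysed in M-PER with protease inhibitors. Western blot for pSMAD1/5, SMAD1, SMAD5 and GAPDH, quantified by densitometry.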

[9] = test system: HEK293T; assay: Inhibition of BMP signalling pathway in BMP2-stimulated human HEK293T cells assessed as decrease in SMAD5 phosphorylation at 25 uM preincubated for 30 mins followed by BMP2 stimulation and measured after 15 mins by Western blot analysis; format: cell-based; conditions: time 45.0 min; procedure, shortened: as §3
[10] = test system: HUVEC; assay: Inhibition of BMP signalling pathway in BMP9-stimulated human HUVEC cells assessed as decrease in SMAD5 phosphorylation at 25 uM preincubated for 30 mins followed by BMP2 stimulation and measured after 15 mins by Western blot analysis; format: cell-based; conditions: time 45.0 min
Procedure, shortened: (§4)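 HUVECs, about 3 × 10^5 per well, starved overnight in Kaighn's F-12 with 0.5% FBS and 30 μg/mL endothelial cell growth supplement. Pretreated 30 min with inhibitor, then stimulated with 0.5 ng/mL BMP9. Lysed in M-PER with protease and phosphatase inhibitors. Western blot for pSMAD1/5, SMAD1 and SMAD5, quantified by densitometry.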

[11] = test system: HUVEC; assay: Inhibition of BMP signalling pathway in BMP9-stimulated human HUVEC cells assessed as decrease in SMAD1 phosphorylation at 25 uM preincubated for 30 mins followed by BMP2 stimulation and measured after 15 mins by Western blot analysis; format: cell-based; conditions: time 45.0 min; procedure, shortened: as §4
[12] = target: Activin receptor type-2B (Homo sapiens, UniProt Q13705); assay: Inhibition of ACVR2B (unknown origin) by LanthaScreen TR-FRET assay
Procedure, shortened: (§5)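 Outsourced SelectScreen profiling using a LanthaScreen TR-FRET binding format, in which a tight-binding tracer is displaced from the kinase.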

[13] = target: Activin receptor type-2A (Homo sapiens, UniProt P27037); assay: Inhibition of ACVR2A (unknown origin) by LanthaScreen TR-FRET assay; procedure, shortened: as §5
[14] = target: TGF-beta receptor type-2 (Homo sapiens, UniProt P37173); assay: Inhibition of TGFBR2 (unknown origin) by LanthaScreen TR-FRET assay; procedure, shortened: as §5
[15] = target: Receptor-interacting serine/threonine-protein kinase 2 (Homo sapiens, UniProt O43353); assay: Inhibition of RIPK2 (unknown origin) incubated for 30 mins in presence of [gamma33P]ATP by microplate reader analysis
[16] = liver microsomes, read-out: CLH

Chain of Activin receptor type-2B (Q13705 whole entry): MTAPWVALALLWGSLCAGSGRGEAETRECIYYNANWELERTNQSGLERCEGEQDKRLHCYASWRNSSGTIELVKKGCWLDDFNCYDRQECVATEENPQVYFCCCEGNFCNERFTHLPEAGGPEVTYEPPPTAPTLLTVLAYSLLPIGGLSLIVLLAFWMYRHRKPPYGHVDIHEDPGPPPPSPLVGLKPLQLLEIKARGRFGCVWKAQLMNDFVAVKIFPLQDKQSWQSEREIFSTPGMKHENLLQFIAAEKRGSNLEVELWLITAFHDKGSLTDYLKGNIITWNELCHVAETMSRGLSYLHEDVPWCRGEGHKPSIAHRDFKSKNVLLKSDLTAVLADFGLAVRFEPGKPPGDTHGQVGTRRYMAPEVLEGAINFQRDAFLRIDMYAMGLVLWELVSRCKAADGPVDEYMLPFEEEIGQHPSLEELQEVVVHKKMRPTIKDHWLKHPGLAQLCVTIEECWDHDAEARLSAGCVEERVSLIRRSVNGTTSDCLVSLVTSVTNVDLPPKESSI
Chain of Receptor-interacting serine/threonine-protein kinase 2 (O43353 whole entry): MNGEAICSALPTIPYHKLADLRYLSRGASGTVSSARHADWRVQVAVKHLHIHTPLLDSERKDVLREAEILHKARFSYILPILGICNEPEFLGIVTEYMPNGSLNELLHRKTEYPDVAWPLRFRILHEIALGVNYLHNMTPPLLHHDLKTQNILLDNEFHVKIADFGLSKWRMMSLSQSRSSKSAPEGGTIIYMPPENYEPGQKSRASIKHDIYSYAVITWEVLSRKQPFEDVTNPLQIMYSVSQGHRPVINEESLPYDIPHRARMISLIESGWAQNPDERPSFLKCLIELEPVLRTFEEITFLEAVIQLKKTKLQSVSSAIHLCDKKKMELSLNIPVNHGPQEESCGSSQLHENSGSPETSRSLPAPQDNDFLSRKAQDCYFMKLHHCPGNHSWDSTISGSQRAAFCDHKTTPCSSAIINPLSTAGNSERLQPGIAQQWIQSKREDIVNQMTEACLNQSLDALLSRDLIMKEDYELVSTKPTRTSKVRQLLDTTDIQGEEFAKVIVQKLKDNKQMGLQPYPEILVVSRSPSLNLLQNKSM
Chain of Activin receptor type-2A (P27037 whole entry): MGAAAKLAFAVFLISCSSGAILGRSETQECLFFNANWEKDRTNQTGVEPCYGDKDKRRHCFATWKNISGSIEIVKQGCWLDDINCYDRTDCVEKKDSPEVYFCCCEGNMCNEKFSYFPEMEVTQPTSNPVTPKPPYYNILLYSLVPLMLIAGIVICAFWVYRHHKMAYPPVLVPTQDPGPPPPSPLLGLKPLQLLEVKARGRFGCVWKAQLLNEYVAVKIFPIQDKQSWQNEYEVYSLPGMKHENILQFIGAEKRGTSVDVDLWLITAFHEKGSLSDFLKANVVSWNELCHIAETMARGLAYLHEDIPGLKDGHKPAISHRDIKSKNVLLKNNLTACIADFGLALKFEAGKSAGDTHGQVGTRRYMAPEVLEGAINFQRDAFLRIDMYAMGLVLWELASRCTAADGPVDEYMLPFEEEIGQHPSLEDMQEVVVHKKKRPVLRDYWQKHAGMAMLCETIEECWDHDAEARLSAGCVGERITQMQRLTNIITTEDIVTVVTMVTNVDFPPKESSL
Chain of TGF-beta receptor type-2 (P37173 whole entry): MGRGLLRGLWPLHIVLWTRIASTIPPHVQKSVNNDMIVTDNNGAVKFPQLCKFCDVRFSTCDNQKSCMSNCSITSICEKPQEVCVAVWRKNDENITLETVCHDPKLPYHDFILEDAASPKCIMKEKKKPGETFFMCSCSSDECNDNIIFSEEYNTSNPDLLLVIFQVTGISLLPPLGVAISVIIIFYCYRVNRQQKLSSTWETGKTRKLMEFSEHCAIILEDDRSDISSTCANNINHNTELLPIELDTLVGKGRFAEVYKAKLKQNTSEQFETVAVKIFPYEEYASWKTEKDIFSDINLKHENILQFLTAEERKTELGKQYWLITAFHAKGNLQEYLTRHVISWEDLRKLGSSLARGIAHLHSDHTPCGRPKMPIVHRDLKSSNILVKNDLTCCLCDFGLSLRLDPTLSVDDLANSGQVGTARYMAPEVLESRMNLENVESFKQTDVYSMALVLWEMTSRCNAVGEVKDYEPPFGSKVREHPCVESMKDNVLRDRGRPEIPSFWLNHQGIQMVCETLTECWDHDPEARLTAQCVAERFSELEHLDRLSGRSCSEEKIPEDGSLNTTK

CNC(=O)[C@@H]1CC[C@@H](n2c(-c3ccc4cnccc4c3)nc3ccc(C(=O)NCc4ccccc4)cc32)C1
Ki [1]: 0.039 µM

COc1cnc(Nc2cccc(S(N)(=O)=O)c2)nc1N1CCN(c2ccccn2)CC1
half-life at 2 µM ([2]; liver microsomes): 43 min | microsomal intrinsic clearance at 2 µM [3, 16]: 159 µL/min/mg | half-life at 2 µM ([4]; liver microsomes): 9 min | microsomal intrinsic clearance at 2 µM [5, 16]: 32 µL/min/mg

COc1cnc(Nc2cccc(S(N)(=O)=O)c2)nc1N1CC2CCC1CN2c1ccccc1 (stereo not drawn)
Ki [1]: 0.31 µM

COc1cnc(Nc2cccc(S(N)(=O)=O)c2)nc1N1CC2CCC(C1)N2c1ccccc1
Ki [1]: 0.22 µM

NS(=O)(=O)c1cccc(Nc2ncc(OC(F)F)c(N3CCN(c4ccccc4)C(=O)C3)n2)c1
Ki [1]: > 0.2 µM

CNC(=O)c1ccc2nc(-c3ccc4cnccc4c3)n([C@@H]3CC[C@@H](C(=O)NC)C3)c2c1
Ki [1]: > 1 µM

COc1cnc(Nc2cccc(S(N)(=O)=O)c2)nc1N1CCN(c2ccccc2)CC1C (stereo not drawn)
Ki [1]: 0.088 µM | t1/2 [2]: 79 min | microsomal intrinsic clearance [3]: 233 µL/min/mg | t1/2 [4]: 6 min | microsomal intrinsic clearance [5]: 18 µL/min/mg

COc1cnc(Nc2ccccc2)nc1N1CCN(c2ccccc2)CC1
inhibition [6]: inactive

Cc1nnc2n1-c1ccc(Cl)cc1C(c1ccccc1)=NC2 [ALPRAZOLAM]
t1/2 [2]: 620 min | microsomal CLint at 2 µM [3, 16]: 5 µL/min/mg | t1/2 [4]: 258 min

CC(C)Oc1cnc(Nc2cccc(S(N)(=O)=O)c2)nc1N1CCN(c2ccccc2)C(=O)C1
Ki [1]: > 0.2 µM

Cc1sc2c(c1C)C(c1ccc(Cl)cc1)=N[C@@H](CC(=O)OC(C)(C)C)c1nnc(C)n1-2
t1/2 [2]: 14 min

NS(=O)(=O)c1cccc(Nc2ncc(C(F)(F)F)c(N3CCN(c4ccccc4)C(=O)C3)n2)c1
inhibition [6]: inactive

COc1cnc(Nc2cccc(S(N)(=O)=O)c2)nc1N1CCN(c2ccccc2)CC1C(F)(F)F (stereo not drawn)
Ki [1]: 0.43 µM

Cn1c(-c2ccc3cnccc3c2)nc2ccc(C(=O)NCc3cccc(C(N)=O)c3)cc21
Ki [1]: 0.022 µM | IC50 [7]: 29.8 µM | t1/2 [2]: 69 min | microsomal intrinsic clearance [3]: 99 µL/min/mg | t1/2 [4]: 14 min | microsomal intrinsic clearance [5]: 20 µL/min/mg

COc1cnc(Nc2cccc(S(N)(=O)=O)c2)nc1N1CCNCC1
Ki [1]: 0.25 µM

NS(=O)(=O)c1cccc(Nc2ncc(F)c(N3CCN(c4ccccc4)C(=O)C3)n2)c1
Ki [1]: 0.236 µM

CNC(=O)[C@@H]1CC[C@@H](n2c(-c3cccc(Cl)c3)nc3ccc(C(=O)NCc4cccc(C(N)=O)c4)cc32)C1
Ki [1]: > 1 µM

COc1cnc(Nc2cccc(S(N)(=O)=O)c2)nc1N1CCN(c2ccccc2)CC12CC2
Ki [1]: 0.22 µM

COc1cnc(Nc2cccc(S(N)(=O)=O)c2)nc1N1CCN(c2ccccc2)CC1
inhibition [8]: Active | inhibition [9]: Active | Ki [1]: 0.04 µM | IC50 [7]: 8.72 µM | t1/2 [2]: 77 min | inhibition [10]: Active | inhibition [11]: Active | microsomal intrinsic clearance [3]: 120 µL/min/mg | t1/2 [4]: 12 min | microsomal intrinsic clearance [5]: 18 µL/min/mg

CNC(=O)[C@@H]1CC[C@@H](n2c(-c3cc(Cl)cc(Cl)c3)nc3ccc(C(=O)NCc4cccc(C(N)=O)c4)cc32)C1
Ki [1]: > 1 µM

COc1cnc(Nc2cccc(S(N)(=O)=O)c2)nc1N1CC(F)(c2ccccc2)C1
Ki [1]: 0.018 µM | t1/2 [2]: 170 min | microsomal intrinsic clearance [3]: 65 µL/min/mg | t1/2 [4]: 21 min | microsomal intrinsic clearance [5]: 8 µL/min/mg

COc1cnc(Nc2cccc(S(N)(=O)=O)c2)nc1N1CCN(c2ccccc2)C(C)C1 (stereo not drawn)
Ki [1]: 0.118 µM | t1/2 [2]: 60 min | microsomal intrinsic clearance [3]: 220 µL/min/mg | t1/2 [4]: 6 min | microsomal intrinsic clearance [5]: 23 µL/min/mg

CCOc1cnc(Nc2cccc(S(N)(=O)=O)c2)nc1N1CCN(c2ccccc2)C(=O)C1
Ki [1]: 0.005 µM | t1/2 [2]: 73 min | microsomal intrinsic clearance [3]: 79 µL/min/mg | t1/2 [4]: 18 min | microsomal intrinsic clearance [5]: 19 µL/min/mg

c1ccc2c(-c3cnn4cc(-c5ccc(N6CCNCC6)cc5)cnc34)ccnc2c1
IC50 [12]: 0.0093 µM | inhibition [8]: Active | inhibition [9]: Active | IC50 [13]: 0.0093 µM | IC50 [7]: 0.082 µM | inhibition [10]: Active | inhibition [11]: Active | IC50 [14]: 0.0042 µM | IC50 [15]: 0.025 µM

COc1cnc(Nc2cccc(S(N)(=O)=O)c2)nc1N1CC2CC1CN2c1ccccc1 (stereo not drawn)
Ki [1]: 0.93 µM

From ChEMBL document CHEMBL5316332 (J Med Chem, 2023)
